Values after ≈ are worked out from the molar mass of the structure shown.

The target of one series is T1, Androgen receptor (Homo sapiens, UniProt P10275).
T1 sequence (P10275 whole entry): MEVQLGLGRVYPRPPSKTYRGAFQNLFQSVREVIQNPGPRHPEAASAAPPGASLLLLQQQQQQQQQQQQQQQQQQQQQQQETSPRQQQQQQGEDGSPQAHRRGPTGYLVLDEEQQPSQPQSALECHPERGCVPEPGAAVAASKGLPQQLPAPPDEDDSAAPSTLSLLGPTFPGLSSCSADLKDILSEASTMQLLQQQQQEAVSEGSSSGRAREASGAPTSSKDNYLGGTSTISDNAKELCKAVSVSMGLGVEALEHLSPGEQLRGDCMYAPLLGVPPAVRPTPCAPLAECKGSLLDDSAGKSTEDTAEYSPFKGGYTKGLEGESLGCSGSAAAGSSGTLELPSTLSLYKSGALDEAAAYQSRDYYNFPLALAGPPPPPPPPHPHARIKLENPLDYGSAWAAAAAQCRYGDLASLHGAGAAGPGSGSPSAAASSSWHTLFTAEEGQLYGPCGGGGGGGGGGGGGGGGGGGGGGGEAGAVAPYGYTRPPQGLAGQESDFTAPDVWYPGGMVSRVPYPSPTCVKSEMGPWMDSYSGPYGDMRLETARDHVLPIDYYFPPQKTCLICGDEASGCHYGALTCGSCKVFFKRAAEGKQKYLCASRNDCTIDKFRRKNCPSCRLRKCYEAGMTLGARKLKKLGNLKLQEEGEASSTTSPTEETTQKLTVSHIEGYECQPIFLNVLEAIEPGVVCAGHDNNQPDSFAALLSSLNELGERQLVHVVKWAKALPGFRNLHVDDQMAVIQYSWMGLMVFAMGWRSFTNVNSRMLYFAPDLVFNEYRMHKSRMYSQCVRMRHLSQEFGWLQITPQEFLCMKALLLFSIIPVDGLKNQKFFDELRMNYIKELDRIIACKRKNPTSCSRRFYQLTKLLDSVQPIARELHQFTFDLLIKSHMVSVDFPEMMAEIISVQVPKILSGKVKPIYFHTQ
Briefly: Modulation of human androgen receptor expressed in African green monkey CV1 cells after 24 hrs by luciferase reporter gene assay. Type of series: cell-based, CV-1. In a few lines:
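Functional AR activity is read out by a luciferase reporter gene assay in mammalian cells transfected with the human AR gene. EC50 is derived from the response and reported as pEC50 (−log EC50).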
(In general: In a reporter assay the amount or activity of a reporter protein is the signal.)

Series [1] in a line: Kinetic aqueous solubility of the compound in PBS at pH 7.4 after 1 hr by chemiluminescent nitrogen detection method. Type of series: physicochemical. Conditions: read-out: Kinetic_solubility. In a few lines: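 High-throughput kinetic aqueous solubility at pH 7.4. The test compound is added from a DMSO stock, and dissolved compound is quantified by chemiluminescent nitrogen detection (CLND).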

A short description of series [2]: Oral bioavailability in Wistar Han rat at 10 mg/kg, administered as single dose via oral gavage by LC-MS/MS analysis. Type of series: ADME, organism-based. Conditions: in vivo.
Series [3] in a line: Half life in Wistar Han rat at 5 mg/kg, administered as single dose via oral gavage by LC-MS/MS analysis. Type of series: ADME, organism-based. Conditions: in vivo.
Series [4] can be described thus: […] in iv dosed Wistar Han rat administered as single dose by LC-MS/MS analysis. Type of series: ADME, organism-based. Conditions: in vivo.

As a reminder, the EC50 is the midpoint of the concentration-response curve. On to `N#Cc1ccc(C(O)(C2CCCC2)C(F)(F)F)cc1Cl` (stereo not drawn), for which, at Androgen receptor, the response was half-maximal at 3.16 nM (EC50).
As for `Cc1c(C(O)(C#CC(C)(C)C)C(F)(F)F)ccc(C#N)c1Cl` (stereo not drawn), the EC50 on Androgen receptor was 79.4 nM.
The same measure, in the same setting: the same measure for `C/C=C(\C)C(O)(c1ccc(C#N)c(C(F)(F)F)c1)C(F)(F)F` (stereo not drawn): 39.8 nM.
For the compound `Cc1c(C#N)ccc(C(C)(O)C(F)(F)F)c1C` (stereo not drawn), at Androgen receptor, the EC50 was 2510 nM.
Still for that read-out and setting: the same measure for `Cc1c(C(O)(C#CC2CC2)C(F)(F)F)ccc(C#N)c1Cl` (stereo not drawn): 15.8 nM; for `C=C(C)C(O)(c1ccc(C#N)c(C(F)(F)F)c1)C(F)(F)F` (stereo not drawn): 31.6 nM; for `Cc1c(C(O)(C(C)C)C(F)(F)F)ccc(C#N)c1Cl` (stereo not drawn): 0.794 nM.
The term bioavailability denotes dose-corrected exposure relative to a reference, in per cent. In general, half-life refers to the time in which the quantity being followed falls by half. With `N#Cc1ccc(C(O)(c2cocn2)C(F)(F)F)cc1C(F)(F)F` (stereo not drawn), in series [1], the solubility kinetic at 1 h is over 700 µM. For the same compound, the bioavailability in series [2] came out at 83%. In series [3], the half-life is 8 h. The compound further had a half-maximal effective concentration (EC50) at Androgen receptor of 1.26 nM.
Taken in the same sequence, the figures for `Cc1c(C(O)(c2cocn2)C(F)(F)F)ccc(C#N)c1C(F)(F)F` (stereo not drawn) were over 400 µM, 100%, 5.5 h and 0.501 nM.
On Androgen receptor, `Cc1c(C(O)(C(C)(C)C)C(F)(F)F)ccc(C#N)c1Cl` (stereo not drawn) gave an EC50 of 79.4 nM.
Same read-out and setting: the same measure for `CC(C)C(O)(c1ccc(C#N)c(Cl)c1Cl)C(F)(F)F` (stereo not drawn): 0.794 nM; for `CC(O)(c1ccc(C#N)c(Cl)c1Cl)C(F)(F)F` (stereo not drawn): 63.1 nM.
The same measure, in the same setting: the same measure for `N#Cc1ccc(C(O)(c2ccc(Cl)o2)C(F)(F)F)cc1C(F)(F)F` (stereo not drawn): 2.51 nM; for `C=CC(O)(c1ccc(C#N)c(C(F)(F)F)c1)C(F)(F)F` (stereo not drawn): 12.6 nM; for `Cc1c(C(O)(c2nccs2)C(F)(F)F)ccc(C#N)c1C(F)(F)F` (stereo not drawn): 10.5 nM.
With `Cc1c(C(O)(C2CC2)C(F)(F)F)ccc(C#N)c1Cl` (stereo not drawn), a half-maximal response on Androgen receptor (EC50) required 0.2 nM.
Regarding `Cc1c(C(O)(C(F)(F)F)C(F)(F)F)ccc(C#N)c1C(F)(F)F`, the EC50 on Androgen receptor is 1.58 nM.
On the same count and under the same terms, the same measure for `CC(C)CC(O)(c1ccc(C#N)c(Cl)c1Cl)C(F)(F)F` (stereo not drawn): 3.16 nM; for `Cc1c(C(C)(C)C(O)C(F)(F)F)ccc(C#N)c1C(F)(F)F` (stereo not drawn): 15.8 nM.
Broadly, the clearance is the rate of elimination divided by the concentration. `N#Cc1ccc(C(O)(C2CC2)C(F)(F)F)cc1Cl` (stereo not drawn) showed a clearance in series [4] of 0.72 L/h/kg. The solubility kinetic at 1 h in series [1] is over 400 µM. This compound yielded a bioavailability in series [2] of 80%. Moreover, the half-life in series [3] was 18 h. Besides, a half-maximal effect at Androgen receptor (EC50) was put at 0.398 nM.
Take `N#Cc1ccc(C(O)(C2CC2)C(F)(F)F)c(Cl)c1Cl` (stereo not drawn): the EC50 at Androgen receptor is 0.2 nM.
With `CC(C)C(O)(c1ccc(C#N)c(Cl)c1)C(F)(F)F` (stereo not drawn), at Androgen receptor, the 50% effective concentration (EC50) is 3.98 nM.
On the same count and under the same terms, the value for `N#Cc1ccc(C(O)(c2ccco2)C(F)(F)F)cc1C(F)(F)F` (stereo not drawn) was 1.26 nM; that for `N#Cc1ccc(C(O)(CO)C(F)(F)F)cc1C(F)(F)F` (stereo not drawn) was 10000 nM.
In turn, `Cc1c(C(O)(CC(C)(C)C)C(F)(F)F)ccc(C#N)c1Cl` (stereo not drawn) gave an EC50 on Androgen receptor of 3.98 nM.
For the compound `Cc1c(C(O)(C2CC2)C(F)(F)F)ccc(C#N)c1C(F)(F)F` (stereo not drawn), the solubility kinetic at 1 h in series [1] was 245 µM (≈ 79.2 µg/mL). This compound also returned a bioavailability in series [2] of 37%. Further, the half-life in series [3] is 10 h. At Androgen receptor, this compound had an EC50 of 0.0316 nM.
For the compound `N#Cc1ccc(C(O)(C(F)(F)F)C(F)(F)F)cc1C(F)(F)F`, the midpoint of the response at Androgen receptor, the EC50, lay at 15.8 nM.
Same read-out and setting: the same measure for `Cc1c(C#N)ccc(C(O)(CC(C)(C)C)C(F)(F)F)c1C` (stereo not drawn): 20 nM.
Regarding `CCC(O)(c1ccc(C#N)c(C(F)(F)F)c1)C(F)(F)F` (stereo not drawn), the bioavailability in series [2] turned out to be 70%. Moreover, the half-life in series [3] was 83 h. In addition, the EC50 at Androgen receptor was 3.98 nM.
Turning to `CC(C)C(O)(c1ccc(C#N)c(C(F)(F)F)c1)C(F)(F)F` (stereo not drawn), the EC50 on Androgen receptor is 7.94 nM.
With `Cc1c(C#N)ccc(C(O)(C2CC2)C(F)(F)F)c1C` (stereo not drawn), the EC50 at Androgen receptor was 1.58 nM.
The same measure, in the same setting: the same measure for `Cc1c(C(O)(c2ccc(Cl)s2)C(F)(F)F)ccc(C#N)c1C(F)(F)F` (stereo not drawn): 5.62 nM.
In turn, `CC(C)(C)CC(O)(c1ccc(C#N)c(Cl)c1Cl)C(F)(F)F` (stereo not drawn) gave an EC50 at Androgen receptor of 3.16 nM.
On the same count and under the same terms, the same measure for `N#Cc1ccc(C(O)(c2cscn2)C(F)(F)F)cc1C(F)(F)F` (stereo not drawn): 2 nM.
Consider `Cc1c(C(O)(C(F)(F)F)C(F)(F)F)ccc(C#N)c1Cl`, for which, on Androgen receptor, the EC50 is 20 nM.
On Androgen receptor, `CCC(O)(c1ccc(C#N)c(Cl)c1Cl)C(F)(F)F` (stereo not drawn) gave an EC50 of 2.51 nM.
Compound `Cc1c(C(C)(O)C(F)(F)F)ccc(C#N)c1C(F)(F)F` (stereo not drawn) showed a concentration giving a half-maximal response (EC50) at Androgen receptor of 3.98 nM.
In the case of `N#Cc1ccc(C(O)(C2CC2)C(F)(F)F)cc1C(F)(F)F` (stereo not drawn), in series [2], the bioavailability amounted to 86%. The half-life in series [3] was 20 h. Also, the 50% effective concentration (EC50) on Androgen receptor is 0.158 nM.
`Cc1c(C(O)(c2ccco2)C(F)(F)F)ccc(C#N)c1C(F)(F)F` (stereo not drawn): the EC50 on Androgen receptor was 0.251 nM.
On Androgen receptor, `CCC(O)(c1ccc(C#N)c(Cl)c1C)C(F)(F)F` (stereo not drawn) had an EC50 of 2 nM.
The same measure, in the same setting: the same measure for `N#Cc1ccc(C(O)(C2CCC2)C(F)(F)F)cc1Cl` (stereo not drawn): 1.58 nM; for `N#Cc1ccc(C(O)(c2ccc(Cl)s2)C(F)(F)F)cc1C(F)(F)F` (stereo not drawn): 20 nM.
The same measure, in the same setting: the same measure for `Cc1c(C(O)(C(C)C)C(F)(F)F)ccc(C#N)c1C(F)(F)F` (stereo not drawn): 0.251 nM; for `N#Cc1ccc(C(O)(c2nccs2)C(F)(F)F)cc1C(F)(F)F` (stereo not drawn): 2 nM; for `N#Cc1ccc(C(O)(C2CCC2)C(F)(F)F)cc1C(F)(F)F` (stereo not drawn): 1.58 nM.
In turn, `Cc1c(C#N)ccc(C(O)(C(C)C)C(F)(F)F)c1C` (stereo not drawn) showed an EC50 on Androgen receptor of 12.6 nM.
Regarding `Cc1c(C(O)(c2ccc(Cl)o2)C(F)(F)F)ccc(C#N)c1C(F)(F)F` (stereo not drawn), the midpoint of the response at Androgen receptor, the EC50, lay at 2.88 nM.
Still for that read-out and setting: the same measure for `Cc1c(C(O)(c2cscn2)C(F)(F)F)ccc(C#N)c1C(F)(F)F` (stereo not drawn): 5.89 nM.
The same measure, in the same setting: the same measure for `CC(C)(C)C(O)(c1ccc(C#N)c(Cl)c1)C(F)(F)F` (stereo not drawn): 158 nM.
On the same count and under the same terms, the value for `N#Cc1ccc(C(O)(C2CCC2)C(F)(F)F)c(Cl)c1Cl` (stereo not drawn) was 0.631 nM; that for `Cc1c(C(O)(C2CCC2)C(F)(F)F)ccc(C#N)c1C(F)(F)F` (stereo not drawn) was 0.2 nM.
